Reference: ChEMBL document CHEMBL2434865, “The influence of positional isomerism on G-quadruplex binding and anti-proliferative activity of tetra-substituted naphthalene diimide compounds” (Bioorg Med Chem, 2013)

Assays:
[1] = species on record: Homo sapiens; experiment: Binding affinity to human HSP90B 5'-FAM-GGGCGGGCCAAAGGGAAGGGG-TAMRA-3' at 2 uM after 3 hrs by HT-FRET assay
Procedure, shortened: (§1)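 Oligonucleotides were diluted from 50 µM stock to 400 nM in 60 mM potassium cacodylate pH 7.4, annealed at 95 °C for 10 min, then cooled to RT over 3 h. Ligand came from a 10 mM aqueous stock, was diluted to twice the final level in buffer and mixed 1:1 with DNA, in triplicate. FAM excitation was 450–495 nm and emission 515–545 nm, read every 0.5 °C from 30–100 °C with a 30 s hold. Tm is the first-derivative maximum of the smoothed, normalized curve; ΔTm is relative to DNA without ligand.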

[2] = test system: MIA PaCa-2; experiment: Cytotoxicity against human MIAPaCa2 cells after 96 hrs by SRB assay; assay type: functional, cell-based; conditions: MIA PaCa-2, 96 h
Procedure, shortened: (§2)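 For A549, MCF7, MIA PaCa2 (DMEM with 2 mM glutamine and 10% FCS) and PANC1 (same DMEM), 1000–4000 cells per well were seeded and left 24 h. Compound was added over a concentration range for 96 h at 37 °C in 5% CO2. Cells were fixed with 10% TCA (30 min, 4 °C) and stained with 0.4% SRB in 1% acetic acid for 15 min. Dye was dissolved in 10 mM Tris and read at A540. IC50 was interpolated as the level giving 50% absorbance loss versus untreated cells.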

[3] = species on record: Homo sapiens; experiment: Binding affinity to human HSP90A 5'-FAM-GGGCCAAAGGGAAGGGGTGGG-TAMRA-3' at 1 uM after 3 hrs by HT-FRET assay; procedure, shortened: as §1
[4] = test system: A549; experiment: Cytotoxicity against human A549 cells after 96 hrs by SRB assay; assay type: functional, cell-based; conditions: A549, 96 h; procedure, shortened: as §2
[5] = species on record: Homo sapiens; experiment: Binding affinity to human T-loop 5'-FAM-TATAGCTATATTTTTTTATAGCTATATAMRA-3' at 2 uM after 3 hrs by HT-FRET assay; procedure, shortened: as §1
[6] = test system: MCF7; experiment: Cytotoxicity against human MCF7 cells after 96 hrs by SRB assay; assay type: functional, cell-based; conditions: MCF7, 96 h; procedure, shortened: as §2
[7] = Cytotoxicity against human 786-O cells after 96 hrs by SRB assay; assay type: functional, cell-based; conditions: 786-0, 96 h
Procedure, shortened: (§3)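 Monolayer cultures were kept at 37 °C in humidified 5% CO2. Media were RPMI 1640 with 2 mM glutamine, 10% FCS and 1 mM pyruvate for 786-O, and MEM with 2 mM glutamine, 1% amino acids and 10% FCS for WI-38. Cells were exposed to compound over a concentration range for 96 h. Cells were fixed with TCA, stained with SRB, dissolved in 10 mM Tris and read at 540 nm. Values were normalized to untreated controls, and IC50 was interpolated as 50% absorbance reduction.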

[8] = species on record: Homo sapiens; experiment: Binding affinity to human HSP90A 5'-FAM-GGGCCAAAGGGAAGGGGTGGG-TAMRA-3' at 2 uM after 3 hrs by HT-FRET assay; procedure, shortened: as §1
[9] = Cytotoxicity against human RCC4 cells after 96 hrs by SRB assay; assay type: functional, cell-based; conditions: RCC4, 96 h
[10] = species on record: Homo sapiens; experiment: Binding affinity to human telomeric quadruplex 5'-FAM-GGGTTAGGGTTAGGGTTAGGG-TAMRA-3' at 1 uM after 3 hrs by HT-FRET assay; procedure, shortened: as §1
[11] = test system: WI-38; experiment: Cytotoxicity against human WI38 cells after 96 hrs by SRB assay; assay type: cell-based; conditions: WI-38, 96 h; procedure, shortened: as §3
[12] = test system: PANC-1; experiment: Cytotoxicity against human PANC1 cells after 96 hrs by SRB assay; assay type: functional, cell-based; conditions: PANC-1, 96 h; procedure, shortened: as §2
[13] = species on record: Homo sapiens; experiment: Binding affinity to human HSP90B 5'-FAM-GGGCGGGCCAAAGGGAAGGGG-TAMRA-3' at 1 uM after 3 hrs by HT-FRET assay; procedure, shortened: as §1
[14] = species on record: Homo sapiens; experiment: Binding affinity to human telomeric quadruplex 5'-FAM-GGGTTAGGGTTAGGGTTAGGG-TAMRA-3' at 2 uM after 3 hrs by HT-FRET assay; procedure, shortened: as §1
[15] = species on record: Homo sapiens; experiment: Binding affinity to human T-loop 5'-FAM-TATAGCTATATTTTTTTATAGCTATATAMRA-3' at 1 uM after 3 hrs by HT-FRET assay; procedure, shortened: as §1
[16] = test system: PANC-1; experiment: Ratio of IC50 for human MIAPaCa2 cells to IC50 for human PANC1 cells; assay type: functional

For `COCCCNc1cc2c3c(c(NCCCOC)cc4c3c1C(=O)N(CCCN1CCN(C)CC1)C4=O)C(=O)N(CCCN1CCN(C)CC1)C2=O`, the ΔTm [1] was 26 °C, the IC50 [2] was 7050 nM and the ΔTm [3] was 22 °C. It also gave an IC50 [4] of 5750 nM, a ΔTm [5] of 0 °C and an IC50 [6] of 17500 nM. For the same molecule, the IC50 [7] was 16100 nM, the ΔTm [8] was 24 °C and the IC50 [9] was 7600 nM. The ΔTm [10] was under 2 °C, the IC50 [11] was over 25000 nM and the IC50 [12] was 2500 nM. It also gave a ΔTm [13] of 22 °C, a ΔTm [14] of 16 °C and a ΔTm [15] of 0 °C.
In the case of `CN1CCN(CCCN2C(=O)c3cc(NCC4CCOCC4)c4c5c(cc(NCC6CCOCC6)c(c35)C2=O)C(=O)N(CCCN2CCN(C)CC2)C4=O)CC1`, the ΔTm [1] is reported as 23 °C, the IC50 [2] is reported as 137 nM and the ΔTm [3] is reported as 2 °C. The IC50 [4] was 460 nM, the ΔTm [5] was 0 °C and the IC50 [6] was 510 nM. For the same molecule, the IC50 [7] was 290 nM, the ΔTm [8] was 27 °C and the IC50 [9] was 2200 nM. It also gave a ΔTm [10] of under 2 °C, an IC50 [11] of 2800 nM and an IC50 [12] of 1100 nM. For the same molecule, the ΔTm [13] was 3 °C, the ΔTm [14] was 22 °C and the ΔTm [15] was 0 °C.
With `CN1CCN(CCCN2C(=O)c3cc(NC[C@@H]4CCCO4)c4c5c(cc(NC[C@H]6CCCO6)c(c35)C2=O)C(=O)N(CCCN2CCN(C)CC2)C4=O)CC1` the ΔTm [1] was 17 °C, the IC50 [2] was 95 nM and the ΔTm [3] was 21 °C. It also gave an IC50 [4] of 160 nM, a ΔTm [5] of 0 °C and an IC50 [6] of 560 nM. For the same molecule, the IC50 [7] was 390 nM, the ΔTm [8] was 23 °C and the IC50 [9] was 3000 nM. The ΔTm [10] was under 2 °C, the IC50 [11] was 2300 nM and the IC50 [12] was 1500 nM. It also gave a ΔTm [13] of 13 °C, a ΔTm [14] of 15 °C and a ΔTm [15] of 0 °C.
With `CN1CCN(CCCNc2cc3c4c(c(NCCCN5CCN(C)CC5)cc5c4c2C(=O)N(CCCN2CCOCC2)C5=O)C(=O)N(CCCN2CCOCC2)C3=O)CC1` the IC50 [12] was 3 nM and the “Ratio IC50” value [16] was 5.
Work on `CN1CCN(CCCN2C(=O)c3cc(NCCCN4CCOCC4)c4c5c(cc(NCCCN6CCOCC6)c(c35)C2=O)C(=O)N(CCCN2CCN(C)CC2)C4=O)CC1` yielded a ΔTm [1] of 34 °C, an IC50 [2] of 50 nM and a ΔTm [3] of 34 °C. The IC50 [4] was 7 nM, the ΔTm [5] was 9 °C and the IC50 [6] was 14 nM. The IC50 [7] was 440 nM, the ΔTm [8] was 36 °C and the IC50 [9] was 610 nM. The ΔTm [10] was 29 °C, the IC50 [11] was 300 nM and the IC50 [12] was 2 nM. It also gave a ΔTm [13] of 30 °C, a ΔTm [14] of 34 °C and a ΔTm [15] of 5 °C.
`CN1CCN(CCN2C(=O)c3cc(NCCCN4CCOCC4)c4c5c(cc(NCCCN6CCOCC6)c(c35)C2=O)C(=O)N(CCN2CCN(C)CC2)C4=O)CC1` gave a ΔTm [1] of 32 °C, an IC50 [2] of 5 nM and a ΔTm [3] of 33 °C. The IC50 [4] was 20 nM, the ΔTm [5] was 8 °C and the IC50 [6] was 21 nM. It also gave an IC50 [7] of 160 nM, a ΔTm [8] of 36 °C and an IC50 [9] of 300 nM. It also gave a ΔTm [10] of 26 °C, an IC50 [11] of 180 nM and an IC50 [12] of 5 nM. For the same molecule, the ΔTm [13] was 28 °C, the ΔTm [14] was 31 °C and the ΔTm [15] was 2 °C.
